# From ChEMBL document CHEMBL4765329, “Exploration of carbamide derived pyrimidine-thioindole conjugates as potential VEGFR-2 inhibitors with anti-angiogenesis effect” (Eur J Med Chem, 2020)
# Active and inactive are the calls of the source. The rule behind the calls is not given here.
# Columns and labels:
# [1] = system: A549; test: cells; details: Homo sapiens, A549, 72 h
# [2] = system: PC-3; test: cells; details: Homo sapiens, PC-3, 72 h
# [3] = system: HepG2; test: cells; details: Homo sapiens, HepG2, 72 h
# [4] = system: MDA-MB-231; test: cells; details: Homo sapiens, MDA-MB-231, 72 h
# [5] = system: MDA-MB-231; test: Antimigratory activity against human MDA-MB-231 cells assessed as inhibition of cell migration at 5 uM measured after 24 hrs by phase contrast microscope based wound healing assay; type: functional
# How it was run: (§1)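 Confluent MDA-MB-231 monolayers (DMEM, 10% FBS) were scratched with a sterile pipette tip and then treated. Wound closure was imaged by phase contrast microscopy after 24 h and compared with untreated control.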
# [6] = system: HUVEC; test: Antimigratory activity against human HUVEC cells assessed as inhibition of cell invasion measured by inverted fluorescence microscope based transwell assay; type: functional; details: dose 2.5-5 µM
# How it was run: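 A Boyden chamber (transwell) invasion assay used HUVECs passing through Matrigel and a membrane barrier. Treatment was 2.5 and 5 µM, with a reference VEGFR-2 inhibitor as standard. Invaded cells on the bottom side were compared with untreated control.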
# [7] = system: MDA-MB-231; test: Antimigratory activity against human MDA-MB-231 cells assessed as inhibition of cell migration at 2.5 uM measured after 24 hrs by phase contrast microscope based wound healing assay; type: functional
# How it was run: as §1
# [8] = system: HUVEC; test: Antiangiogenic activity against human HUVEC cells assessed as inhibition of tube formation measured after 16 hrs by matrigel based tube formation assay; type: functional, cell-based; details: dose 2.5-5 µM
# How it was run: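 HUVECs were plated on Matrigel with 2.5 and 5 μM test agent, alongside a reference VEGFR-2 inhibitor. Tube networks were imaged, and quantification covered cell-covered area, tube length, branching points and total loops.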
# [9] = system: MDA-MB-231; test: Induction of mitochondrial membrane potential loss in human MDA-MB-231 cells assessed as generation of ROS at 2.5 uM measured after 48 hrs by carboxy […] stain based flow cytometry assay relative to control; type: functional, cell-based
# How it was run: (§2)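 MDA-MB-231 cells were treated at several doses and stained with carboxy-H2DCFDA. ROS were read as green DCF fluorescence relative to untreated control.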
# [10] = system: MDA-MB-231; test: Induction of apoptosis in human MDA-MB-231 cells assessed as induction of morphological changes by measuring nuclear shrinkage and fragmentation in nucleus measured after 48 hrs by Hoechst stain based flourescence assay in relative to control; type: functional, cell-based; details: dose 2.5-5 µM
# How it was run: (§3)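 MDA-MB-231 cells were treated at 2.5 and 5 µM and stained with Hoechst. Nuclei were examined by fluorescence for chromatin condensation, nuclear shrinkage, and pyknotic or fragmented nuclei against untreated control.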
# [11] = system: MDA-MB-231; test: Induction of apoptosis in human MDA-MB-231 cells assessed as late apoptotic cells at 5 uM measured after 48 hrs by Annexin V-FITC/Propidium iodide stain based flow cytometry assay (reference value: 1.2%); type: functional
# [12] = system: MDA-MB-231; test: Induction of apoptosis in human MDA-MB-231 cells assessed as viable cells at 5 uM measured after 48 hrs by Annexin V-FITC/Propidium iodide stain based flow cytometry assay (reference value: 95.3%); type: functional; details: read-out: Activity
# [13] = system: MDA-MB-231; test: Induction of apoptosis in human MDA-MB-231 cells assessed as necrotic cells at 2.5 uM measured after 48 hrs by Annexin V-FITC/Propidium iodide stain based flow cytometry assay (reference value: 0.3%); type: functional
# [14] = system: MDA-MB-231; test: Induction of apoptosis in human MDA-MB-231 cells assessed as late apoptotic cells at 2.5 uM measured after 48 hrs by Annexin V-FITC/Propidium iodide stain based flow cytometry assay (reference value: 1.2%); type: functional
# [15] = system: MDA-MB-231; test: Induction of apoptosis in human MDA-MB-231 cells assessed as viable cells at 2.5 uM measured after 48 hrs by Annexin V-FITC/Propidium iodide stain based flow cytometry assay (reference value: 95.3%); type: functional; details: read-out: Activity
# [16] = system: MDA-MB-231; test: Induction of apoptosis in human MDA-MB-231 cells assessed as early apoptotic cells at 2.5 uM measured after 48 hrs by Annexin V-FITC/Propidium iodide stain based flow cytometry assay (reference value: 3.2%); type: functional
# [17] = system: MDA-MB-231; test: Induction of apoptosis in human MDA-MB-231 cells assessed as necrotic cells at 5 uM measured after 48 hrs by Annexin V-FITC/Propidium iodide stain based flow cytometry assay (reference value: 0.3%); type: functional
# [18] = system: MDA-MB-231; test: Induction of apoptosis in human MDA-MB-231 cells assessed as induction of morphological changes by measuring chromatin condensation measured after 48 hrs by Hoechst stain based flourescence assay in relative to control; type: functional, cell-based; details: dose 2.5-5 µM
# How it was run: as §3
# [19] = system: MDA-MB-231; test: Induction of apoptosis in human MDA-MB-231 cells assessed as early apoptotic cells at 5 uM measured after 48 hrs by Annexin V-FITC/Propidium iodide stain based flow cytometry assay (reference value: 3.2%); type: functional
# [20] = system: MDA-MB-231; test: Induction of mitochondrial membrane potential loss in human MDA-MB-231 cells assessed as increase in depolarised cells measured after 48 hrs by JC-1 stain based flow cytometry assay relative to control; type: functional, cell-based; details: dose 2.5-5 µM
# How it was run: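 MDA-MB-231 cells were treated at 2.5 and 5 µM and stained with JC-1. Depolarised mitochondria were scored by green monomer signal and healthy mitochondria by red J-aggregates, against control.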
# [21] = system: MDA-MB-231; test: Induction of mitochondrial membrane potential loss in human MDA-MB-231 cells assessed as generation of ROS at 5 uM measured after 48 hrs by carboxy […] stain based flow cytometry assay relative to control; type: functional, cell-based
# How it was run: as §2
IC50 [1],IC50 [2],IC50 [3],IC50 [4],SMILES,also measured
33.1 µM,12.1 µM,20.9 µM,8.13 µM,O=C(Nc1ccccc1)Nc1nc(Sc2c[nH]c3ccccc23)cc(N2CCCCC2)n1,–
> 50 µM,42.5 µM,8.16 µM,10.2 µM,O=C(Nc1ccccc1)Nc1nc(Sc2c[nH]c3ccccc23)cc(N2CCN(Cc3ccccc3)CC2)n1,–
> 50 µM,15.1 µM,17.4 µM,9.46 µM,COc1ccc(NC(=O)Nc2nc(Nc3cc(OC)cc(OC)c3)cc(Sc3c[nH]c4ccccc34)n2)cc1,–
21.2 µM,14.9 µM,11.4 µM,7.89 µM,O=C(Nc1ccccc1)Nc1nc(Sc2c[nH]c3ccccc23)cc(N2CCCC2)n1,–
18.6 µM,42.5 µM,14.8 µM,10.1 µM,O=C(Nc1ccc(Cl)cc1)Nc1nc(Sc2c[nH]c3ccccc23)cc(N2CCCCC2)n1,–
8.93 µM,12.9 µM,7.15 µM,9.44 µM,Cc1cc(Cl)ccc1NC(=O)Nc1nc(Sc2c[nH]c3ccccc23)cc(N2CCCC2)n1,–
> 50 µM,33.4 µM,11.4 µM,28.4 µM,COc1ccc(NC(=O)Nc2nc(Sc3c[nH]c4ccccc34)cc(N3CCN(c4ccccn4)CC3)n2)cc1,–
> 50 µM,17.5 µM,14.3 µM,7.86 µM,O=C(Nc1ccccc1)Nc1nc(NC2CC2)cc(Sc2c[nH]c3ccccc23)n1,–
11.8 µM,21.5 µM,20.3 µM,13.1 µM,COc1ccc(NC(=O)Nc2nc(Sc3c[nH]c4ccccc34)cc(N3CCCC3)n2)cc1,–
> 50 µM,33.8 µM,8.26 µM,8.65 µM,Cc1cc(Cl)ccc1NC(=O)Nc1nc(Sc2c[nH]c3ccccc23)cc(N2CCOCC2)n1,–
33.4 µM,12.5 µM,10.3 µM,7.94 µM,COc1ccc(NC(=O)Nc2nc(Sc3c[nH]c4ccccc34)cc(N3CCOCC3)n2)cc1,–
–,9.77 µM,5.78 µM,11.8 µM,CNC(=O)c1cc(Oc2ccc(NC(=O)Nc3ccc(Cl)c(C(F)(F)F)c3)cc2)ccn1 [SORAFENIB],inhibition [5]: Active; inhibition [6]: Dose-dependent effect; inhibition [7]: Active; inhibition [8]: Dose-dependent effect
13.5 µM,17.4 µM,17.1 µM,7.26 µM,COc1ccc(NC(=O)Nc2nc(Sc3c[nH]c4ccccc34)cc(N3CCCCC3)n2)cc1,–
> 50 µM,19.8 µM,7.64 µM,34.7 µM,Cc1cc(Cl)ccc1NC(=O)Nc1nc(Sc2c[nH]c3ccccc23)cc(N2CCN(c3ccccn3)CC2)n1,–
31.5 µM,11.1 µM,9.74 µM,14.6 µM,Cc1cc(Cl)ccc1NC(=O)Nc1nc(NC2CC2)cc(Sc2c[nH]c3ccccc23)n1,–
26.1 µM,14.1 µM,7.14 µM,12.1 µM,O=C(Nc1ccccc1)Nc1nc(Sc2c[nH]c3ccccc23)cc(N2CCOCC2)n1,–
42.3 µM,16.7 µM,21.4 µM,8.92 µM,COc1ccc(NC(=O)Nc2nc(Sc3c[nH]c4ccccc34)cc(N3CCN(Cc4ccccc4)CC3)n2)cc1,–
> 50 µM,41.9 µM,8.37 µM,17.1 µM,Cc1cc(Cl)ccc1NC(=O)Nc1nc(Nc2ccccc2)cc(Sc2c[nH]c3ccccc23)n1,–
> 50 µM,22.4 µM,11.7 µM,22.1 µM,Cc1cc(Cl)ccc1NC(=O)Nc1nc(Sc2c[nH]c3ccccc23)cc(N2CCN(Cc3ccccc3)CC2)n1,–
48.4 µM,32.3 µM,12.6 µM,10.3 µM,O=C(Nc1ccccc1)Nc1nc(Nc2ccc(Cl)cc2)cc(Sc2c[nH]c3ccccc23)n1,–
> 50 µM,17.3 µM,16.4 µM,19 µM,Cc1ccc(C)c(NC(=O)Nc2nc(Sc3c[nH]c4ccccc34)cc(N3CCN(Cc4ccccc4)CC3)n2)c1,–
21.8 µM,28.4 µM,22.5 µM,6.93 µM,O=C(Nc1ccc(Cl)cc1)Nc1nc(Sc2c[nH]c3ccccc23)cc(N2CCOCC2)n1,–
6.41 µM,10.4 µM,7.87 µM,–,O=C(Nc1ccc(Cl)cc1)Nc1nc(Sc2c[nH]c3ccccc23)cc(N2CCCC2)n1,Activity [9]: Active; Activity [10]: Dose-dependent effect; inhibition [5]: Active; Activity [11]: 11.2%; viability at 5 µM [12]: 51.4%; inhibition [6]: Dose-dependent effect; Activity [13]: 0.5%; Activity [14]: 3.8%; viability at 2.5 µM [15]: 76.2%; inhibition [7]: Active; Activity [16]: 19.4%; Activity [17]: 0.9%; Activity [18]: Dose-dependent effect; inhibition [8]: Dose-dependent effect; Activity [19]: 36.6%; Activity [20]: Active; Activity [21]: Active
> 50 µM,26.4 µM,14.4 µM,35.9 µM,O=C(Nc1ccccc1)Nc1nc(Nc2ccccc2)cc(Sc2c[nH]c3ccccc23)n1,–
25.4 µM,> 50 µM,6.44 µM,–,Cc1ccc(C)c(NC(=O)Nc2nc(Sc3c[nH]c4ccccc34)cc(N3CCCCC3)n2)c1,Activity [9]: Active; Activity [10]: Dose-dependent effect; Activity [18]: Dose-dependent effect; Activity [20]: Active; Activity [21]: Active
30.2 µM,21.6 µM,8.93 µM,19.5 µM,O=C(Nc1ccccc1)Nc1nc(Sc2c[nH]c3ccccc23)cc(N2CCN(c3ccccn3)CC2)n1,–
23.4 µM,18.4 µM,14.9 µM,13.4 µM,Cc1ccc(NC(=O)Nc2nc(Nc3ccccc3)cc(Sc3c[nH]c4ccccc34)n2)cc1,–
> 50 µM,11.6 µM,24.8 µM,> 50 µM,COc1cc(NC(=O)Nc2nc(Nc3cc(OC)cc(OC)c3)cc(Sc3c[nH]c4ccccc34)n2)cc(OC)c1,–
